The values that follow come from ChEMBL document CHEMBL3407418, “Fragment-based drug discovery of 2-thiazolidinones as BRD4 inhibitors: 2. Structure-based optimization” (J Med Chem, 2015).

Data set [1] deals with T1, Cytochrome P450 1A2 (Homo sapiens, UniProt P05177).
T1 sequence (P05177 whole entry): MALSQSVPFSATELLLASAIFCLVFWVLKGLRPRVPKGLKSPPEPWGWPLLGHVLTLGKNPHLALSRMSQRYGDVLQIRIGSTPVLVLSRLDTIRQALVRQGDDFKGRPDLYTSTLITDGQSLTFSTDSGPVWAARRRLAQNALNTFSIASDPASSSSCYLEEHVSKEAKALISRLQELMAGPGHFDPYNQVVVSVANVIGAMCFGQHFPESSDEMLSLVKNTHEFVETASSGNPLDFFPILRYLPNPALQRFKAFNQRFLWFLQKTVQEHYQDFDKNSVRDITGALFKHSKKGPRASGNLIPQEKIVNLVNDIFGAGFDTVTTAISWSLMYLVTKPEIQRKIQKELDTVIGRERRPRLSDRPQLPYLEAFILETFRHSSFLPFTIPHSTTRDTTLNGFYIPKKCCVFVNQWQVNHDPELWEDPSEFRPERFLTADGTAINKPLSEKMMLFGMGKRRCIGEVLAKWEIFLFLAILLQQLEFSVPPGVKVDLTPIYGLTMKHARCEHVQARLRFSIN
Briefly: Time dependent inhibition of CYP1A2 in human liver microsomes at 10 uM using phenacetin substrate preincubated for 5 mins before NADPH addition and measured after 20 mins post NADPH addition. Format: ADME.

Data set [2] deals with Cytochrome P450 2C19 (Homo sapiens, UniProt P33261). Briefly: Time dependent inhibition of CYP2C19 in human liver microsomes at 10 uM using mephenytoin substrate preincubated for 5 mins before NADPH addition and measured after 20 mins post NADPH addition. It is filed as ADME.
For data set [3], the target named is T2, Cytochrome P450 2C9 (Homo sapiens, UniProt P11712). Briefly: (§1) Inhibition of CYP2C9 in human liver microsomes at 10 uM using diclofenac substrate preincubated for 5 mins before NADPH addition and measured after 20 mins post NADPH addition. Particulars: microsomes, 20 min, 10 µM; call rule not given here. Format: ADME. Put shortly:
(§2)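 Human liver microsomes 0.2 mg/mL, 1 mmol NADPH, 100 mmol phosphate pH 7.4, probe cocktail (10 μM midazolam, 100 μM testosterone, 10 μM dextromethorphan, 20 μM diclofenac, 100 μM phenacetin, 100 μM mephenytoin), test compound 10 μM or PBS; organic solvent <1%. 5 min preincubation at 37 °C, NADPH-generating system start, 20 min reaction; inhibition from metabolite formation relative to PBS.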

Data set [4] deals with MV4-11. Kind of data set: Growth inhibition of human MV4-11 cells after 72 hrs by CellTiter-Glo luminescent cell viability assay. As to conditions: MV4-11, 72 h.
Data set [5] addresses T3, CYP1A2 (Homo sapiens, UniProt P05177).
T3 sequence (P05177 whole entry): T1 sequence (P05177 whole entry)
Briefly: Inhibition of CYP1A2 in human liver microsomes at 10 uM using phenacetin substrate preincubated for 5 mins before NADPH addition and measured after 20 mins post NADPH addition. It is filed as ADME. As to conditions: probe phenacetin. The method in brief:
as §2

The target in data set [6] is Cytochrome P450 3A4 (Homo sapiens, UniProt P08684). Kind of data set: Time dependent inhibition of CYP3A4 in human liver microsomes at 10 uM using midazolam substrate preincubated for 5 mins before NADPH addition and measured after 20 mins post NADPH addition. Format: ADME.
Data set [7] concerns the target CYP2C19 (Homo sapiens, UniProt P33261). Briefly: Inhibition of CYP2C19 in human liver microsomes at 10 uM using mephenytoin substrate preincubated for 5 mins before NADPH addition and measured after 20 mins post NADPH addition. Format: ADME. Particulars: probe mephenytoin. The method in brief: as §2
Data set [8] is described as follows: Stability in human liver microsomes assessed as clearance at 1 uM pre-incubated for 5 mins followed by NADPH addition and measured after 5 to 30 mins post NADPH addition by LC/MS/MS method. Particulars: read-out: CLH. Format: ADME. Put shortly: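 Human liver microsomes (0.5 mg/mL) preincubated with 1 µM compound for 5 min at 37 °C in 0.1 M phosphate pH 7.4 with 1 mmol EDTA and 5 mmol MgCl2. Started with 1 mmol NADPH; sampled at 0, 5, 10 and 30 min. Quenched with equal volume of cold acetonitrile, vortexed, and centrifuged at 10,000 × g.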

Data set [9] addresses T2, Cytochrome P450 2C9. Kind of data set: Time dependent inhibition of CYP2C9 in human liver microsomes at 10 uM using diclofenac substrate preincubated for 5 mins before NADPH addition and measured after 20 mins post NADPH addition. Format: ADME.
Data set [10] addresses Bromodomain-containing protein 4 (Homo sapiens, UniProt O60885). Kind of data set: Inhibition of BRD4(1) (unknown origin) incubated for 4 hrs by (+)-JQ1 fluorescent ligand based fluorescence anisotrophy.
For data set [11], the target named is Cytochrome P450 2D6 (Homo sapiens, UniProt P10635). Briefly: Time dependent inhibition of CYP2D6 in human liver microsomes at 10 uM using dextromethorphan substrate preincubated for 5 mins before NADPH addition and measured after 20 mins post NADPH addition. Format: ADME.
The target of data set [12] is T4, CYP3A4 (Homo sapiens, UniProt P08684). Briefly: Inhibition of CYP3A4 in human liver microsomes at 10 uM preincubated for 5 mins before NADPH addition and measured after 20 mins post NADPH addition. Format: ADME.
Data set [13] deals with CYP2D6 (Homo sapiens, UniProt P10635). Kind of data set: Inhibition of CYP2D6 in human liver microsomes at 10 uM using dextromethorphan substrate preincubated for 5 mins before NADPH addition and measured after 20 mins post NADPH addition. It is filed as ADME. Particulars: liver microsomes, probe dextromethorphan. Put shortly:
as §2

The nature of data set [14]: Growth inhibition of human MM1S cells after 72 hrs by CellTiter-Glo luminescent cell viability assay. As to conditions: MM1.S.
Data set [15] deals with T4, CYP3A4. Kind of data set: Inhibition of CYP3A4 in human liver microsomes at 10 uM using midazolam substrate preincubated for 5 mins before NADPH addition and measured after 20 mins post NADPH addition. As to conditions: probe midazolam. Format: ADME. The method in brief:
as §2

The subject of data set [16] is HT-29. Briefly: Growth inhibition of human HT-29 cells after 72 hrs by SRB assay. It is filed as functional, cell-based. As to conditions: HT-29, 72 h. The method in brief:
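HT-29 cells are grown in McCoy's 5A with 10% FBS at 37 °C, 5% CO2. DMSO stocks (0.01 mol/L) are diluted in normal saline just before use. Cells are treated in triplicate with gradient concentrations for 72 h at 37 °C.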

Data set [17] has as its target CYP2C9 (Homo sapiens, UniProt P11712). The data set is described as §1. As to conditions: liver microsomes, probe diclofenac. Format: ADME. The method in brief:
as §2

Structures are written as SMILES.

T4 sequence (P08684 whole entry): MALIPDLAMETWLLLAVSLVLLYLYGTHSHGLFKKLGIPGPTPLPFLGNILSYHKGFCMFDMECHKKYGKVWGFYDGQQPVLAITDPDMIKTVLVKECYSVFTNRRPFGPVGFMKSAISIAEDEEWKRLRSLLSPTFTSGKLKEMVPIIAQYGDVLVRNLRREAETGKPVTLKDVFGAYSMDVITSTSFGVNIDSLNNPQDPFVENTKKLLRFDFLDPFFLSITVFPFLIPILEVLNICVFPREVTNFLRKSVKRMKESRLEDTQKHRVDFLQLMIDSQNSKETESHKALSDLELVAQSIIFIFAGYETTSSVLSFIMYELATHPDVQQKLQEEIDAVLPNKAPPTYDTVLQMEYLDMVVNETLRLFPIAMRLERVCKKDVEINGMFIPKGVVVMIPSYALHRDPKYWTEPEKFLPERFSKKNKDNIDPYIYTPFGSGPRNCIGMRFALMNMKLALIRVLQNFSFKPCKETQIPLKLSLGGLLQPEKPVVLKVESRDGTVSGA
Sequence of Cytochrome P450 3A4 (P08684 whole entry): as above
T2 sequence (P11712 whole entry): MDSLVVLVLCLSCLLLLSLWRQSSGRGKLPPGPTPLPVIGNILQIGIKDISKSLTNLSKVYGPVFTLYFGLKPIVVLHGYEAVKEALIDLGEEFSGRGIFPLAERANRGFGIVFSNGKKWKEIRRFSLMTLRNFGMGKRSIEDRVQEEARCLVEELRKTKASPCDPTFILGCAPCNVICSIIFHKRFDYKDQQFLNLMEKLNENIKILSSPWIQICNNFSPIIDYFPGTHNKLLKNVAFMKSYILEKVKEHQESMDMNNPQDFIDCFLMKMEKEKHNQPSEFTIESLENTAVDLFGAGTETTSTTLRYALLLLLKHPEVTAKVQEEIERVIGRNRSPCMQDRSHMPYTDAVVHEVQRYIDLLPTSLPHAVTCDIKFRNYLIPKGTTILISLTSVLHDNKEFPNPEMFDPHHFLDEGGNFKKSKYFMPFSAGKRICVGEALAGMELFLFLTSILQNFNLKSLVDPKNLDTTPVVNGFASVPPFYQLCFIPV
Sequence of Cytochrome P450 2C19 (P33261 whole entry): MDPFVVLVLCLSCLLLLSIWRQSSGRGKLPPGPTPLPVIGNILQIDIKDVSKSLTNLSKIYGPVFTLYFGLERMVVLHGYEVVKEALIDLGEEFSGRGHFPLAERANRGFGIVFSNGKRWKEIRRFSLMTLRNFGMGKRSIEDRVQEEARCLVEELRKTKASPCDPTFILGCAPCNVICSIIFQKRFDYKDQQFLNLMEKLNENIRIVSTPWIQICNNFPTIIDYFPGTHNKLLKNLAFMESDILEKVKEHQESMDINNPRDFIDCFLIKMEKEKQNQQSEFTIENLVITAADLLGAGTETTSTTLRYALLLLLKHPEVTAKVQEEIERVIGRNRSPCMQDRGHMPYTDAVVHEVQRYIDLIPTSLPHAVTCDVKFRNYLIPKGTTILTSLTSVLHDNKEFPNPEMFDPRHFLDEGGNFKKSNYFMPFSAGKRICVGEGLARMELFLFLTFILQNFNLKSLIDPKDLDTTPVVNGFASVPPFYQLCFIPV
Sequence of CYP2C19 (P33261 whole entry): as above
Sequence of CYP2D6 (P10635 whole entry): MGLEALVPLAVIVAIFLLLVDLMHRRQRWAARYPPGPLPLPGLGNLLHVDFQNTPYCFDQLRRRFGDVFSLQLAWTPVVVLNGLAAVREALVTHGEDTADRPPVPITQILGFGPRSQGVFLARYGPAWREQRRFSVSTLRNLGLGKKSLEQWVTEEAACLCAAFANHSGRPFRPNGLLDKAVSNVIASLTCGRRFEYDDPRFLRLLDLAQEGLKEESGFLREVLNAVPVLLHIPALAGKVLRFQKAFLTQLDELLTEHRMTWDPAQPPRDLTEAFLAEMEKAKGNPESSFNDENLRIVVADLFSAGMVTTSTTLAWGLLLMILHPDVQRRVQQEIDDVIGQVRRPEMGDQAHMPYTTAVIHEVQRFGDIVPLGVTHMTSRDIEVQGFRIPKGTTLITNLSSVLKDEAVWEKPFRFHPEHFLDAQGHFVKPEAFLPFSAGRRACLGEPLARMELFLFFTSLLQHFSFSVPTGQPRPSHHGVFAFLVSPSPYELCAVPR
Sequence of Cytochrome P450 2D6 (P10635 whole entry): as above
Sequence of CYP2C9 (P11712 whole entry): as the sequence (P11712 whole entry) above

With `CNc1cc(-c2csc(=O)[nH]2)cc(S(=O)(=O)NC2CCCC2)c1C`, the TDI result in data set [1], in data set [2], in data set [6], in [9] and in [11] was “Not Active” in each case. In [3], the “inhibition (INH)” value was “Not Active”. In addition, the IC50 is 198 nM in data set [4], 250 nM in data set [10], 505 nM in [14] and 850 nM in data set [16]. For the same compound, the inhibition at 20 min, 10 µM worked out at 37% in data set [5]; 17% in data set [7]; 47% in data set [12]; 36% in data set [13]; 41% in [15]. The microsomal CLint at 1 µM in data set [8] stood at 174 µL/min/mg.

Take `COc1cc2c(cc1-c1c(C)noc1C)ncc1[nH]c(=O)n([C@H](C)c3ccccn3)c12`: the TDI entry in data set [1], in data set [2], in data set [6], in data set [9] and in data set [11] was “Not Active” in each case. The inhibition at 20 min, 10 µM in data set [17] was found to be 33%; in data set [5], 18%; in data set [7], 19%; in [12], 22%; in data set [13] it was 18%; in data set [15] it was 21%. The figures for the IC50 in [4], in [14] and in data set [16] were 119 nM, 299 nM and 945 nM, respectively.

For the compound `O=C(Nc1cc(-c2csc(=O)[nH]2)cc(S(=O)(=O)NC2CCCC2)c1)c1cccs1`, the TDI result in data set [1], in data set [2], in data set [6], in data set [9] and in data set [11] was “Not Active” each time. Also, the inhibition at 20 min, 10 µM in [17] is 57%; in data set [5] it was 45%; in data set [7] it was 46%; in data set [12] it was 34%; in data set [13], 44%; in data set [15], 17%. Besides, the IC50 is 272 nM in [4], 110 nM in [10], 3300 nM in data set [14] and 25200 nM in data set [16]. Moreover, the microsomal CLint at 1 µM in data set [8] is 64 µL/min/mg.
